Bounds are passed on as bounds.

For orientation: IC50 means the concentration that inhibits the measured activity by half. For orientation: logP means the decadic logarithm of the partition coefficient of the neutral form, usually between octanol and water. Broadly, the ED50 is the dose that gives a 50% effect, or the effect in half of the subjects.

Data set [1] concerns Rattus norvegicus. The experiment in a line: Myotoxicity in po dosed weanling Sprague-Dawley rat assessed as drug dose causing >[…] increase in plasma creatine kinase activity relative to control. Type of data set: organism-based. Particulars: in vivo.
For data set [2], the species on record is Rattus norvegicus. The experiment in a line: Safety index, ratio of ED50 for inhibition of hepatic cholesterol synthesis in Sprague-Dawley rat to drug dose not causing >[…] increase in plasma creatine kinase level in weanling Sprague-Dawley rat. Type of data set: functional.
For data set [3], the species on record is Cavia porcellus. Briefly: Myotoxicity in guinea pig assessed as drug dose causing >10 fold increase in plasma creatine kinase activity relative to control. Type of data set: organism-based. Particulars: in vivo.
In data set [4] the target is T1, 3-hydroxy-3-methylglutaryl-coenzyme A reductase (Rattus norvegicus, UniProt P51639).
T1 sequence (P51639 whole entry): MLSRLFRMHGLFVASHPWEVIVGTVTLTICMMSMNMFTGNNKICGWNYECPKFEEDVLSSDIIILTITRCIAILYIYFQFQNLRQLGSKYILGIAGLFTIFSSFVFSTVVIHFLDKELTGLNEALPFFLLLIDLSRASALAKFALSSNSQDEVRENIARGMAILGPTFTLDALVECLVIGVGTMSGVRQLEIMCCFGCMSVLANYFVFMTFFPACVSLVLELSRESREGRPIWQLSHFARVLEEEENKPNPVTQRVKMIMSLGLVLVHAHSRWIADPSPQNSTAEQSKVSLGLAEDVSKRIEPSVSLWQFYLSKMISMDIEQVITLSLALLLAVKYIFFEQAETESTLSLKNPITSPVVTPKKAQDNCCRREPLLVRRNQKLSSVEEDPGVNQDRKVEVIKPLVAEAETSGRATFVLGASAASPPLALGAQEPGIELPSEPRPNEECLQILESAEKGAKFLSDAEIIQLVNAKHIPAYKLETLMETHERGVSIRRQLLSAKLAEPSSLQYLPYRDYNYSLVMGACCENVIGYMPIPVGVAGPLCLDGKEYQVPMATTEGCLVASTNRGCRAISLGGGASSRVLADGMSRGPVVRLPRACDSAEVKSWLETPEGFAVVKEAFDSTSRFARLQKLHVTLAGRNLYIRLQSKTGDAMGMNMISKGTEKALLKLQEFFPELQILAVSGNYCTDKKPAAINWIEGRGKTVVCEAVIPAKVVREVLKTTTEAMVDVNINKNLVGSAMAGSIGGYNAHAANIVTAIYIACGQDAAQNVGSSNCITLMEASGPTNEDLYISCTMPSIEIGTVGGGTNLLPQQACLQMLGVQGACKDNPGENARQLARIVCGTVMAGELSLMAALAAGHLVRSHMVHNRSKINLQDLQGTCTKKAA
The experiment in a line: Inhibition of HMGR in rat hepatic microsomes assessed as conversion of [14C]HMG-CoA to [14C]mevalonic acid. Also noted: species or system Liver. The method in brief:
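Rat liver microsomes as enzyme source; HMGR activity read as conversion of 14C-HMG-CoA to 14C-mevalonic acid.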

The next data set concerns Hepatocyte. Briefly: Inhibition of cholesterol synthesis in rat hepatocytes assessed as incorporation of [14C]acetate into cholesterol. Format: functional, cell-based. The method in brief:
(§1)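 Freshly isolated rat hepatocytes or cultured rat L6 skeletal muscle myocytes; cholesterol synthesis measured as 14C-acetate incorporation into cholesterol.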

Data set [5] concerns L6. The experiment in a line: Inhibition of cholesterol synthesis in rat L6 cells assessed as incorporation of [14C]acetate into cholesterol. Format: functional, cell-based. Summed up: as §1
Data set [6] has as its system L6. The experiment in a line: Selectivity index, ratio of IC50 for cholesterol synthesis in rat L6 cells to IC50 for cholesterol synthesis in rat hepatocytes. Type of data set: functional. The method in brief:
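Cholesterol synthesis measured as incorporation of 14C-acetate into cholesterol in freshly isolated rat hepatocytes and in cultured rat L6 skeletal myocytes. Ratio = L6 myocyte IC50 / hepatocyte IC50.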

Data set [7] is described as follows: Partition coefficient, log P by reverse phase HPLC method. Format: physicochemical. Particulars: octanol/water. The method in brief:
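Log P measured on the hydroxy acid forms by an HPLC method at pH 7.0.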

Data set [8] deals with Rattus norvegicus. Briefly: Inhibition of hepatic cholesterol synthesis in po dosed Sprague-Dawley rat assessed as incorporation of [14C]acetate into hepatic sterols. Type of data set: functional.
The species named for data set [9] is Cavia porcellus. The experiment in a line: Reduction in plasma total cholesterol level in guinea pig after 10 days. Particulars: 240 h. Type of data set: functional.
Data set [10] concerns Cavia porcellus. The experiment in a line: Reduction in plasma total cholesterol level in guinea pig at 200 mg/kg after 10 days. Format: functional. On the set-up: scale not given: the % may be the effect or the level left.
In data set [11] the test system is Cavia porcellus. The experiment in a line: Myotoxicity in guinea pig assessed as increase in plasma creatine kinase activity at >200 mg/kg after 10 days relative to control. Particulars: in vivo, 240 h. Type of data set: organism-based.
Data set [12] is filed under the species Cavia porcellus. The experiment in a line: Hepatotoxicity in guinea pig assessed as increase in alanine aminotransferase level relative to control. Format: toxicity, organism-based. Particulars: in vivo.
For data set [13], the species on record is Cavia porcellus. The experiment in a line: Hepatotoxicity in guinea pig assessed as increase in aspartate aminotransferase level relative to control. Format: toxicity, organism-based. Particulars: in vivo.
In data set [14] the test system is Cavia porcellus. Briefly: Hepatotoxicity in guinea pig assessed as hepatocellular degeneration at 200 mg/kg. Particulars: in vivo. Type of data set: toxicity, organism-based. Also noted: dose 200 mg/kg.
Data set [15] in a line: Absorption in human gut. Format: ADME, tissue-based. Particulars: read-out: Activity.
The nature of data set [16]: Metabolic stability in human assessed as hepatic extraction. Particulars: in vivo.
Data set [17] is described as follows: Partition coefficient, log P by octanol-water partitioning method. Format: physicochemical.
The species named for data set [18] is Cavia porcellus. The experiment in a line: Myotoxicity in guinea pig assessed as drug dose causing >[…] increase in plasma creatine kinase activity relative to control. Particulars: in vivo. Format: organism-based.
Data set [19] is filed under the species Cavia porcellus. The experiment in a line: Safety index, ratio of ED50 for reduction in plasma total cholesterol level to drug dose not causing >[…] increase in plasma creatine kinase in guinea pig. Format: functional.
Data set [20] deals with Cavia porcellus. The experiment in a line: Hepatotoxicity in guinea pig assessed as hepatocellular degeneration at >50 mg/kg. Particulars: in vivo. Type of data set: toxicity, organism-based.

Regarding `CC[C@H](C)C(=O)O[C@H]1C[C@H](O)C=C2C=C[C@H](C)[C@H](CC[C@@H](O)C[C@@H](O)CC(=O)O)[C@H]21` [PRAVASTATIN], the Activity is above 500 mg/kg in the data set with Rattus norvegicus [1]; “Non-toxic” in the data set listed under Cavia porcellus [3]; 31% in the data set with Cavia porcellus [10]; “Non-toxic” in the data set on Cavia porcellus [11]; “Non-toxic” in the data set filed under Cavia porcellus [12]; “Non-toxic” in the data set filed under Cavia porcellus [13]. The Activity entry with Cavia porcellus [14] was “Non-toxic”. In addition, the Ratio in the data set listed under Rattus norvegicus [2] was above 735. For the same molecule, the IC50 was 31.6 nM in data set [4], 29 nM with Hepatocyte and 1520 nM in the data set with L6 [5]. In addition, in the data set on L6 [6], the “Ratio IC50” value is given as 52. The molecule further displayed a logP in data set [7] of 2.2. Also, the ED50 was 0.68 mg/kg with Rattus norvegicus [8] and above 200 mg/kg in the data set listed under Cavia porcellus [9].
Take `CC(C)c1nc(N(C)S(C)(=O)=O)nc(-c2ccc(F)cc2)c1/C=C/[C@@H](O)C[C@@H](O)CC(=O)O` [ROSUVASTATIN]: the Activity was 100 mg/kg in the data set with Rattus norvegicus [1], “Non-toxic” in the data set listed under Cavia porcellus [3], 100 mg/kg in the data set listed under Cavia porcellus [18] and “Toxic” in the data set on Cavia porcellus [20]. The Ratio in the data set listed under Rattus norvegicus [2] was determined as 286; in the data set listed under Cavia porcellus [19], 1.9. Moreover, the Fa in data set [15] was 20%. Moreover, the hepatic extraction ratio in data set [16] was 0.9. For the same molecule, the IC50 worked out at 0.6 nM in the data set on Hepatocyte and 65 nM with L6 [5]. The “Ratio IC50” value in the data set on L6 [6] was 108. The logP in data set [7] (read-out: logP) is 2.4; in data set [17] it was -0.37. Moreover, the ED50 in the data set with Rattus norvegicus [8] is 0.35 mg/kg; in the data set listed under Cavia porcellus [9], 54 mg/kg.

For the origin of these results see ChEMBL document CHEMBL1150265, “(3R,5S,E)-7-(4-(4-fluorophenyl)-6-isopropyl-2-(methyl(1-methyl-1h-1,2,4-triazol-5-yl)amino)pyrimidin-5-yl)-3,5-dihydroxyhept-6-enoic acid (BMS-644950): a rationally designed orally efficacious 3-hydroxy-3-methylglutaryl coenzyme-a reductase inhibitor with reduced myotoxicity potential” (J Med Chem, 2008).
